Test results: ChEMBL document CHEMBL4689842, “EUbOPEN Chemogenomics Library wave 1” (2021)
Several values for one entry are separate records, joined by “and”; a condition that tells them apart may be missing. Identical values can stand only once.

Legend:
Type in all cases: toxicity, cell-based
HEK-293T [1] = assay: Multiplex assay against HEK293T; conditions: human, 1 µM, compound concentration 1 uM;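 for Population Tubulin-Different-Phenotype (%): share of the cells with healthy nuclei that show this phenotype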
Summary of the method: (§1)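 Phenotypes for tubulin, mitochondrial mass and membrane permeability are expressed as per cents of healthy-nucleus cells. Cells were stained live at seeding with Hoechst33342, BioTracker Green Microtubule Cytoskeleton Dye, MitoTracker Red and Annexin V Alexa Fluor 680, then imaged after compound addition on a CQ1 microscope at 37°C and 5% CO2. Machine-learning gating in CellPathfinder separated Hoechst high-intensity objects from normal cells, divided normal cells by nuclear state (healthy, pyknosed, fragmented) and divided pyknosed cells into mitotic or apoptotic.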

U2OS [2] = assay: Multiplex assay against U2OS; conditions: human, 1 µM, compound concentration 1 uM; summary of the method: as §1
Fibroblast [3] = assay: Multiplex assay against human fibroblast; conditions: 1 µM, compound concentration 1 uM; summary of the method: as §1
U2OS [4] = assay: Incucyte cell viability with U2OS; conditions: human, 10 µM, compound concentration 10 uM; note: filed as whole numbers so only -1 and 0 and 1 occur
Fibroblast [5] = assay: Incucyte cell viability with human fibroblast; conditions: 10 µM, compound concentration 10 uM; note: filed as whole numbers so only -1 and 0 and 1 occur
HEK-293T [6] = assay: Incucyte cell viability with HEK293T; conditions: human, 10 µM, compound concentration 10 uM; note: filed as whole numbers so only -1 and 0 and 1 occur
[7] = 6 h, replicate number 1, timepoint 6 hours
[8] = 12 h, replicate number 1, timepoint 12 hours
[9] = 12 h, replicate number 2, timepoint 12 hours
[10] = 18 h, replicate number 1, timepoint 18 hours
[11] = 24 h, replicate number 1, timepoint 24 hours
[12] = 0 h, replicate number 1, timepoint 0 hours

Compound: CC[C@@H]1C(=O)N(C)c2cnc(Nc3ccc(C(=O)N[C@H]4CC[C@H](N5CCN(CC6CC6)CC5)CC4)cc3OC)nc2N1C(C)C [VOLASERTIB]
- Population Apoptotic (%) (HEK-293T [1]; 12 h, replicate 1): 44% and 18%
- Population Fragmented Nuclei (%) (HEK-293T [1]; 12 h, replicate 1): 29% and 10%
- Population Healthy Nuclei (%) (HEK-293T [1]; 12 h, replicate 1): 31% and 58%
- Population Hoechst High Intensity Objects (%) (HEK-293T [1]; 12 h, replicate 1): 18% and 13%
- Population Membrane Permeable-Phenotype (%) (HEK-293T [1]; 12 h, replicate 1): 15% and 21%
- Population Mitotic Cells (%) (HEK-293T [1]; 12 h, replicate 1): 55% and 81%
- Population Normal (%) (HEK-293T [1]; 12 h, replicate 1): 81% and 86%
- Population Pyknosed Nuclei (%) (HEK-293T [1]; 12 h, replicate 1): 38% and 30%
- Population Tubulin-Different-Phenotype (%) (HEK-293T [1]; 12 h, replicate 1): 77% and 61%
- Total Cell Count (HEK-293T [1]; 12 h, replicate 1): 539 and 544
- Population Fragmented Nuclei (%) (HEK-293T [1]; 12 h, replicate 2): 3%
- Population Healthy Nuclei (%) (HEK-293T [1]; 12 h, replicate 2): 76%
- Population Hoechst High Intensity Objects (%) (HEK-293T [1]; 12 h, replicate 2): 2% and 5%
- Population Membrane Permeable-Phenotype (%) (HEK-293T [1]; 12 h, replicate 2): 18% and 12%
- Population Mitochondria Different-Phenotype (%) (HEK-293T [1]; 12 h, replicate 2): 31% and 62%
- Population Mitotic Cells (%) (HEK-293T [1]; 12 h, replicate 2): 93% and 80%
- Population Normal (%) (HEK-293T [1]; 12 h, replicate 2): 97% and 94%
- Population Pyknosed Nuclei (%) (HEK-293T [1]; 12 h, replicate 2): 19%
- Population Tubulin-Different-Phenotype (%) (HEK-293T [1]; 12 h, replicate 2): 87% and 96%
- Total Cell Count (HEK-293T [1]; 12 h, replicate 2): 982 and 1003
- Population Healthy Nuclei (%) (HEK-293T [1]; 24 h, replicate 1): 30% and 54%
- Population Hoechst High Intensity Objects (%) (HEK-293T [1]; 24 h, replicate 1): 21% and 9%
- Population Membrane Permeable-Phenotype (%) (HEK-293T [1]; 24 h, replicate 1): 9% and 11%
- Population Mitotic Cells (%) (HEK-293T [1]; 24 h, replicate 1): 53% and 84%
- Population Normal (%) (HEK-293T [1]; 24 h, replicate 1): 78% and 90%
- Population Pyknosed Nuclei (%) (HEK-293T [1]; 24 h, replicate 1): 36% and 34%
- Population Tubulin-Different-Phenotype (%) (HEK-293T [1]; 24 h, replicate 1): 77% and 76%
- Total Cell Count (HEK-293T [1]; 24 h, replicate 1): 579 and 547
- Population Apoptotic (%) (HEK-293T [1]; 24 h, replicate 2): 6% and 12%
- Population Fragmented Nuclei (%) (HEK-293T [1]; 24 h, replicate 2): 3% and 7%
- Population Healthy Nuclei (%) (HEK-293T [1]; 24 h, replicate 2): 47% and 61%
- Population Hoechst High Intensity Objects (%) (HEK-293T [1]; 24 h, replicate 2): 3% and 6%
- Population Membrane Permeable-Phenotype (%) (HEK-293T [1]; 24 h, replicate 2): 7% and 10%
- Population Mitochondria Different-Phenotype (%) (HEK-293T [1]; 24 h, replicate 2): 28% and 53%
- Population Mitotic Cells (%) (HEK-293T [1]; 24 h, replicate 2): 93% and 87%
- Population Normal (%) (HEK-293T [1]; 24 h, replicate 2): 96% and 93%
- Population Pyknosed Nuclei (%) (HEK-293T [1]; 24 h, replicate 2): 48% and 30%
- Population Tubulin-Different-Phenotype (%) (HEK-293T [1]; 24 h, replicate 2): 91% and 83%
- Total Cell Count (HEK-293T [1]; 24 h, replicate 2): 956 and 1101
- Population Apoptotic (%) (U2OS [2]; 12 h, replicate 1): 60% and 78%
- Population Fragmented Nuclei (%) (U2OS [2]; 12 h, replicate 1): 8% and 12%
- Population Healthy Nuclei (%) (U2OS [2]; 12 h, replicate 1): 81% and 61%
- Population Hoechst High Intensity Objects (%) (U2OS [2]; 12 h, replicate 1): 4% and 3%
- Population Membrane Permeable-Phenotype (%) (U2OS [2]; 12 h, replicate 1): 46% and 31%
- Population Mitochondria Different-Phenotype (%) (U2OS [2]; 12 h, replicate 1): 32% and 71%
- Population Mitotic Cells (%) (U2OS [2]; 12 h, replicate 1): 40% and 21%
- Population Normal (%) (U2OS [2]; 12 h, replicate 1): 95% and 96%
- Population Pyknosed Nuclei (%) (U2OS [2]; 12 h, replicate 1): 10% and 25%
- Population Tubulin-Different-Phenotype (%) (U2OS [2]; 12 h, replicate 1): 88% and 100%
- Total Cell Count (U2OS [2]; 12 h, replicate 1): 145 and 156
- Population Apoptotic (%) (U2OS [2]; 12 h, replicate 2): 75% and 76%
- Population Fragmented Nuclei (%) (U2OS [2]; 12 h, replicate 2): 11% and 18%
- Population Healthy Nuclei (%) (U2OS [2]; 12 h, replicate 2): 82% and 57%
- Population Hoechst High Intensity Objects (%) (U2OS [2]; 12 h, replicate 2): 21% and 7%
- Population Membrane Permeable-Phenotype (%) (U2OS [2]; 12 h, replicate 2): 30% and 61%
- Population Mitochondria Different-Phenotype (%) (U2OS [2]; 12 h, replicate 2): 46% and 96%
- Population Mitotic Cells (%) (U2OS [2]; 12 h, replicate 2): 25% and 24%
- Population Normal (%) (U2OS [2]; 12 h, replicate 2): 78% and 92%
- Population Tubulin-Different-Phenotype (%) (U2OS [2]; 12 h, replicate 2): 94%
- Total Cell Count (U2OS [2]; 12 h, replicate 2): 110 and 80
- Population Apoptotic (%) (U2OS [2]; 24 h, replicate 1): 66% and 77%
- Population Fragmented Nuclei (%) (U2OS [2]; 24 h, replicate 1): 10%
- Population Healthy Nuclei (%) (U2OS [2]; 24 h, replicate 1): 76% and 58%
- Population Hoechst High Intensity Objects (%) (U2OS [2]; 24 h, replicate 1): 5%
- Population Membrane Permeable-Phenotype (%) (U2OS [2]; 24 h, replicate 1): 28% and 82%
- Population Mitochondria Different-Phenotype (%) (U2OS [2]; 24 h, replicate 1): 38% and 96%
- Population Mitotic Cells (%) (U2OS [2]; 24 h, replicate 1): 33% and 22%
- Population Normal (%) (U2OS [2]; 24 h, replicate 1): 94%
- Population Pyknosed Nuclei (%) (U2OS [2]; 24 h, replicate 1): 14% and 23%
- Population Tubulin-Different-Phenotype (%) (U2OS [2]; 24 h, replicate 1): 78%
- Total Cell Count (U2OS [2]; 24 h, replicate 1): 159 and 158
- Population Apoptotic (%) (U2OS [2]; 24 h, replicate 2): 65% and 61%
- Population Fragmented Nuclei (%) (U2OS [2]; 24 h, replicate 2): 18% and 15%
- Population Healthy Nuclei (%) (U2OS [2]; 24 h, replicate 2): 48% and 67%
- Population Hoechst High Intensity Objects (%) (U2OS [2]; 24 h, replicate 2): 10% and 12%
- Population Membrane Permeable-Phenotype (%) (U2OS [2]; 24 h, replicate 2): 86%
- Population Mitochondria Different-Phenotype (%) (U2OS [2]; 24 h, replicate 2): 100% and 57%
- Population Mitotic Cells (%) (U2OS [2]; 24 h, replicate 2): 34% and 38%
- Population Normal (%) (U2OS [2]; 24 h, replicate 2): 89% and 87%
- Population Pyknosed Nuclei (%) (U2OS [2]; 24 h, replicate 2): 32% and 17%
- Population Tubulin-Different-Phenotype (%) (U2OS [2]; 24 h, replicate 2): 100% and 71%
- Total Cell Count (U2OS [2]; 24 h, replicate 2): 83 and 123
- Population Apoptotic (%) (Fibroblast [3]; 12 h, replicate 1): 76% and 71%
- Population Fragmented Nuclei (%) (Fibroblast [3]; 12 h, replicate 1): 43% and 28%
- Population Healthy Nuclei (%) (Fibroblast [3]; 12 h, replicate 1): 42% and 54%
- Population Hoechst High Intensity Objects (%) (Fibroblast [3]; 12 h, replicate 1): 14% and 22%
- Population Membrane Permeable-Phenotype (%) (Fibroblast [3]; 12 h, replicate 1): 9% and 7%
- Population Mitochondria Different-Phenotype (%) (Fibroblast [3]; 12 h, replicate 1): 6% and 11%
- Population Mitotic Cells (%) (Fibroblast [3]; 12 h, replicate 1): 24% and 28%
- Population Normal (%) (Fibroblast [3]; 12 h, replicate 1): 85% and 77%
- Population Pyknosed Nuclei (%) (Fibroblast [3]; 12 h, replicate 1): 13% and 16%
- Total Cell Count (Fibroblast [3]; 12 h, replicate 1): 213 and 342
- Population Apoptotic (%) (Fibroblast [3]; 12 h, replicate 2): 53% and 50%
- Population Fragmented Nuclei (%) (Fibroblast [3]; 12 h, replicate 2): 48% and 67%
- Population Healthy Nuclei (%) (Fibroblast [3]; 12 h, replicate 2): 32% and 24%
- Population Hoechst High Intensity Objects (%) (Fibroblast [3]; 12 h, replicate 2): 36% and 43%
- Population Membrane Permeable-Phenotype (%) (Fibroblast [3]; 12 h, replicate 2): 17% and 16%
- Population Mitochondria Different-Phenotype (%) (Fibroblast [3]; 12 h, replicate 2): 26% and 33%
- Population Mitotic Cells (%) (Fibroblast [3]; 12 h, replicate 2): 46% and 50%
- Population Normal (%) (Fibroblast [3]; 12 h, replicate 2): 63% and 56%
- Population Pyknosed Nuclei (%) (Fibroblast [3]; 12 h, replicate 2): 18% and 8%
- Population Tubulin-Different-Phenotype (%) (Fibroblast [3]; 12 h, replicate 2): 78% and 58%
- Total Cell Count (Fibroblast [3]; 12 h, replicate 2): 111 and 87
- Population Apoptotic (%) (Fibroblast [3]; 24 h, replicate 1): 84% and 80%
- Population Fragmented Nuclei (%) (Fibroblast [3]; 24 h, replicate 1): 23% and 37%
- Population Healthy Nuclei (%) (Fibroblast [3]; 24 h, replicate 1): 52% and 50%
- Population Hoechst High Intensity Objects (%) (Fibroblast [3]; 24 h, replicate 1): 31% and 16%
- Population Membrane Permeable-Phenotype (%) (Fibroblast [3]; 24 h, replicate 1): 7%
- Population Mitotic Cells (%) (Fibroblast [3]; 24 h, replicate 1): 15% and 19%
- Population Normal (%) (Fibroblast [3]; 24 h, replicate 1): 68% and 83%
- Population Pyknosed Nuclei (%) (Fibroblast [3]; 24 h, replicate 1): 24% and 11%
- Total Cell Count (Fibroblast [3]; 24 h, replicate 1): 319 and 221
- Population Apoptotic (%) (Fibroblast [3]; 24 h, replicate 2): 100% and 64%
- Population Fragmented Nuclei (%) (Fibroblast [3]; 24 h, replicate 2): 62% and 44%
- Population Healthy Nuclei (%) (Fibroblast [3]; 24 h, replicate 2): 36% and 33%
- Population Hoechst High Intensity Objects (%) (Fibroblast [3]; 24 h, replicate 2): 38%
- Population Membrane Permeable-Phenotype (%) (Fibroblast [3]; 24 h, replicate 2): 5% and 13%
- Population Mitochondria Different-Phenotype (%) (Fibroblast [3]; 24 h, replicate 2): 22% and 45%
- Population Normal (%) (Fibroblast [3]; 24 h, replicate 2): 61%
- Population Tubulin-Different-Phenotype (%) (Fibroblast [3]; 24 h, replicate 2): 27% and 72%
- Total Cell Count (Fibroblast [3]; 24 h, replicate 2): 81 and 106
- Growth Rate (U2OS [4]; 0 h, replicate number 2, timepoint 0 hours): 0
- Growth Rate (U2OS [4]; [7]): 1
- Growth Rate (U2OS [4]; [8]): 0
- Growth Rate (U2OS [4]; [9]): 1
- Growth Rate (U2OS [4]; [10]): 0
- Growth Rate (U2OS [4]; [11]): 0
- Growth Rate (Fibroblast [5]; [12]): 0
- Growth Rate (Fibroblast [5]; [8]): 0
- Growth Rate (Fibroblast [5]; [9]): 1
- Growth Rate (Fibroblast [5]; [10]): 0
- Growth Rate (Fibroblast [5]; [11]): 0
- Growth Rate (HEK-293T [6]; [12]): 0
- Growth Rate (HEK-293T [6]; [7]): 0
- Growth Rate (HEK-293T [6]; [8]): 0
- Growth Rate (HEK-293T [6]; [10]): 0
- Growth Rate (HEK-293T [6]; [11]): 0
